Results reported in ChEMBL document CHEMBL1125911, “Synthesis and biological activity of new HMG-CoA reductase inhibitors. 3. Lactones of 6-phenoxy-3,5-dihydroxyhexanoic acids” (J Med Chem, 1991).
pIC50: −log10 of the molar value.

Legend:
Oryctolagus cuniculus [1] = test: Tested in vivo for hypocholesterolemic activity by measuring its ability to decrease serum total cholesterol, after oral administration of 50 mg/kg body wt. per day in normolipidemic NZW rabbits; type: functional
Procedure, shortened: (§1)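 NZW rabbits (n = 5 or 6) dosed orally daily for 10 days. Serum total cholesterol reported as % change versus control. For 20 mg/kg, that dose was given on days 11-20 after 10 mg/kg, with the value read on day 20. Error given as SEM.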

Rattus norvegicus [2] = test: In vivo inhibition of hepatic cholesterol de novo synthesis in rat after oral administration of 5 mg/kg dose; type: functional
Rattus norvegicus [3] = species on record: Rattus norvegicus; test: Potency relative to mevinolin was determined with respect to IC50. […]; type: functional
Rattus norvegicus [4] = test: Compound was tested for effect on body weight after oral administration of 100 mg/kg in male rats.; type: functional
Procedure, shortened: (§2)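 Male HOE:WISKf (SPF 71) rats, initial body weight over 180 g, n = 10 per group, dosed once daily in the morning by gavage in polyethylene glycol 400 for 7 days; controls received vehicle. Fasted after last dose, bled retroorbitally 24 h later under mild ether. Liver and body weight recorded. Pooled group serum was ultracentrifuged into VLDL (<1.006), LDL (1.006-1.04) and HDL (1.04-1.21). Values are % change versus control.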

Rattus norvegicus [5] = test: Compound was tested for effect on liver weight after oral administration of 100 mg/kg in male rats.; type: functional; procedure, shortened: as §2
Rattus norvegicus [6] = test: Compound was tested for effect on serum HDL after oral administration of 100 mg/kg in male rats; type: functional; procedure, shortened: as §2
Rattus norvegicus [7] = test: Compound was tested for effect on serum LDL after oral administration of 100 mg/kg in male rats; type: functional; procedure, shortened: as §2
Rattus norvegicus [8] = test: Compound was tested for effect on serum VLDL after oral administration of 100 mg/kg in male rats; type: functional; procedure, shortened: as §2
Oryctolagus cuniculus [9] = test: Tested in vivo for hypocholesterolemic activity by measuring its ability to decrease serum total cholesterol, after oral administration of 10 mg/kg body wt. per day in normolipidemic NZW rabbits; type: functional; procedure, shortened: as §1
Canis familiaris = test: Tested in vivo for hypocholesterolemic activity by measuring its ability to decrease serum LDL-cholesterol, after oral administration of 25 mg/kg per day for 14 days in male Beagle dogs.; type: functional, Canis lupus familiaris
Procedure, shortened: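 Male beagle dogs (n = 4) given neat compound in gelatine capsules daily at 3:00 p.m.; controls received empty capsules. After an overnight fast, venous blood was drawn at 8:00 a.m. Serum lipoproteins were separated by ultracentrifugation (densities 1.006/1.063/1.21). LDL-cholesterol reported as % change versus control.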

[10] = biological target: T1, 3-hydroxy-3-methylglutaryl-coenzyme A reductase (Rattus norvegicus, UniProt P51639); test: In vitro inhibition of HMG-CoA reductase in solubilized rat liver.
T1 sequence (P51639 whole entry): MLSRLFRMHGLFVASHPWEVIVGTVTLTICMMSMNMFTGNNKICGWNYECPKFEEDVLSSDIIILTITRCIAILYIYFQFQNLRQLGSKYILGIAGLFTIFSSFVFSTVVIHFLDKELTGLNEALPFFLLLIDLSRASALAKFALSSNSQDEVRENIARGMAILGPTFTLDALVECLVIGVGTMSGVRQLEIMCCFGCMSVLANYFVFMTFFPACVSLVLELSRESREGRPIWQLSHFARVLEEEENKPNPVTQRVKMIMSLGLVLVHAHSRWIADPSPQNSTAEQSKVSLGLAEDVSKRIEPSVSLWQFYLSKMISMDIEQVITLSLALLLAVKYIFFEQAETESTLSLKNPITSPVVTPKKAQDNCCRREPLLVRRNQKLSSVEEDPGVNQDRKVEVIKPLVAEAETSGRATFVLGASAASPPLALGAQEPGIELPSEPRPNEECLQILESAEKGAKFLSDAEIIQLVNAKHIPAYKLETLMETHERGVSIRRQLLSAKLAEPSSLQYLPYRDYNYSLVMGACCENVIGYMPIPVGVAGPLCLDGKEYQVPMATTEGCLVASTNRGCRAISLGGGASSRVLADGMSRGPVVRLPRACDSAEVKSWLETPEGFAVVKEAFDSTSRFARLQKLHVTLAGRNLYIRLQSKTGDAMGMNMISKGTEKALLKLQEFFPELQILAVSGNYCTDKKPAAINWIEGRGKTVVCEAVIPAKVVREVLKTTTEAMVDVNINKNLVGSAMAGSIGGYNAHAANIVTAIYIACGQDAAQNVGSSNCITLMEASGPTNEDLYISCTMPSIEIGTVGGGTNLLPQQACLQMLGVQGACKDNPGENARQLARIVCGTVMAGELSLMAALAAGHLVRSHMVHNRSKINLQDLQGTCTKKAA

[11] = biological target: T2, 3-hydroxy-3-methylglutaryl-coenzyme A reductase (Rattus norvegicus) (UniProt P51639); test: (§3) Inhibition of HMG-CoA reductase compared to mevinolin.
T2 sequence (whole entry): T1 sequence (P51639 whole entry)
Procedure, shortened: (§4)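 Solubilized, partially purified rat liver HMG-CoA reductase. IC50 from four or five inhibitor concentrations. Relative potency compared IC50 with mevinolin (set to 100), corrected for molecular weight.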

[12] = biological target: T3, 3-hydroxy-3-methylglutaryl-coenzyme A reductase (Homo sapiens, UniProt P04035); test: Inhibition of the incorporation of sodium [14C]acetate into cholesterol in HEP G2 cells.; type: functional, cell-based, HepG2
T3 sequence (P04035 whole entry): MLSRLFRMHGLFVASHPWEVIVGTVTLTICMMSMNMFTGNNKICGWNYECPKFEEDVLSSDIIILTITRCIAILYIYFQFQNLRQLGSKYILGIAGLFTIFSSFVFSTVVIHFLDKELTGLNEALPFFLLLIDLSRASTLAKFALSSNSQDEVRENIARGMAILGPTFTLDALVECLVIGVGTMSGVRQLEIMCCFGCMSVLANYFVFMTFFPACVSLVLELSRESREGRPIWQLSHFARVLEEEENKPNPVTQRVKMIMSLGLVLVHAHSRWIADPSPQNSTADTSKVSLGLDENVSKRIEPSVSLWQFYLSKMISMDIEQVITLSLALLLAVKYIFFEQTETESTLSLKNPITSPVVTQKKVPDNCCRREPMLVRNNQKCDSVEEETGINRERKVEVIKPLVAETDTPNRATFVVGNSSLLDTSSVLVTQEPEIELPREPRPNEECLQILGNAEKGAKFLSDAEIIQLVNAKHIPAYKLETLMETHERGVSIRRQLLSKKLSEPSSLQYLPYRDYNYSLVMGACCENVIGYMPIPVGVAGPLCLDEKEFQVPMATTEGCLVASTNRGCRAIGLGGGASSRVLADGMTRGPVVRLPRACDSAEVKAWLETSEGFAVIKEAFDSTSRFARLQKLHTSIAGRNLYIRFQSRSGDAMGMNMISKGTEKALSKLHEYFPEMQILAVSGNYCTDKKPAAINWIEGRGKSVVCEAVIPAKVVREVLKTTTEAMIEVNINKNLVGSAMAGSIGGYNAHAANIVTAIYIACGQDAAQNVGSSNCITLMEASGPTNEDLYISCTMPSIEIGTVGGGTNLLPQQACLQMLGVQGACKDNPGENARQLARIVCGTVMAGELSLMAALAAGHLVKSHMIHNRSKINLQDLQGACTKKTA

[13] = biological target: T4, 3-hydroxy-3-methylglutaryl-coenzyme A reductase (Homo sapiens) (UniProt P04035); test: as §3; type: functional; procedure, shortened: as §4
T4 sequence (whole entry): T3 sequence (P04035 whole entry)

[14] = biological target: T1, 3-hydroxy-3-methylglutaryl-coenzyme A reductase; test: In vitro inhibition of solubilized HMG-CoA reductase in rat liver.
Sus scrofa [15] = species on record: Sus scrofa; test: In vitro inhibition of Cu2+ catalyzed LDL oxidation; type: functional
Procedure, shortened: (§5)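 Porcine plasma LDL isolated by sequential ultracentrifugation (density 1.019-1.063 g/mL), dialysed against PBS pH 7.4, then diluted to 0.1 mg/mL protein. Preincubated 1 h at 37 °C under N2 with compound in ethanol. Oxidised with 5 μM Cu2+ for 2 h at 37 °C in air. Fluorescence read at ex 365/em 430 nm.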

Sus scrofa [16] = species on record: Sus scrofa; test: Compound was tested for inhibition of Cu2+ catalyzed LDL oxidation and the potency relative to terbufucine was determined; type: functional; procedure, shortened: as §5
Rattus norvegicus [17] = test: Compound was tested for effect on body weight after oral administration of 30 mg/kg in male rats.; type: functional; procedure, shortened: as §2
Rattus norvegicus [18] = test: Compound was tested for effect on liver weight after oral administration of 30 mg/kg in male rats.; type: functional; procedure, shortened: as §2
Rattus norvegicus [19] = test: Compound was tested for effect on serum HDL after oral administration of 30 mg/kg in male rats; type: functional; procedure, shortened: as §2
Rattus norvegicus [20] = test: Compound was tested for effect on serum LDL after oral administration of 30 mg/kg in male rats; type: functional; procedure, shortened: as §2
Rattus norvegicus [21] = test: Compound was tested for effect on serum VLDL after oral administration of 30 mg/kg in male rats; type: functional; procedure, shortened: as §2
Rattus norvegicus [22] = species on record: Rattus norvegicus; test: In vitro inhibition of microsomal lipid peroxidation; type: functional
Procedure, shortened: (§6)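 Rat liver microsomes in 50 mM Tris-HCl pH 7.4 with 100 mM KCl and 6.0 mM MgCl2, final protein 0.4 mg/mL. Peroxidation was started with ADP (2 mM)/FeCl3 (10 μM) plus an NADPH-regenerating system. Incubation 30 min at 37 °C with shaking. Thiobarbituric acid reactive substances were read at 535 nm.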

Rattus norvegicus [23] = species on record: Rattus norvegicus; test: In vitro inhibition of microsomal lipid peroxidation at 10e-5 M conc.; type: functional; procedure, shortened: as §6
Rattus norvegicus [24] = species on record: Rattus norvegicus; test: Compound was tested for inhibition of microsomal lipid peroxidation and the potency relative to terbufucine was determined; type: functional; procedure, shortened: as §6

O=C1C[C@H](O)CC(COc2c(Cl)cc(Cl)cc2CC2CCCCC2)O1 (some centres not stated)
Change (Oryctolagus cuniculus [1]): -11%
Cholesterol (Rattus norvegicus [2]): 36.4%
Relative potency (Rattus norvegicus [3]): 74

CCOC(=O)C(C)(C)Oc1ccc(Cl)cc1 [CLOFIBRATE]
Change (Rattus norvegicus [4]): 8%
Change (Rattus norvegicus [5]): 15%
Change (Rattus norvegicus [6]): -29%
Change (Rattus norvegicus [7]): -19%
Change (Rattus norvegicus [8]): -40%

Cc1cc(Cl)cc(CCCOc2ccc(Cl)cc2)c1OCC1C[C@@H](O)CC(=O)O1 (some centres not stated)
Change (Oryctolagus cuniculus [1]): -2%
Cholesterol (Rattus norvegicus [2]): 25.2%
Relative potency (Rattus norvegicus [3]): 87

CC(C)c1cc(C(C)(C)C)cc(-c2ccc(F)cc2)c1OCC1C[C@@H](O)CC(=O)O1 (some centres not stated)
Change (Oryctolagus cuniculus [9]): -15%
Cholesterol (Rattus norvegicus [2]): 95.7%
Relative potency (Rattus norvegicus [3]): 6

CC(C)c1cc(-c2ccc(F)cc2)cc(-c2ccc(F)cc2)c1OCC(O)C[C@@H](O)CC(=O)[O-].[Na+] (some centres not stated)
Change (Canis familiaris): 3%
pIC50 [10]: 7.77
Relative potency [11]: 43
pIC50 [12]: 7.26
Relative potency [13]: 90

Cc1cc(-c2ccccc2)nc(-c2ccc(F)cc2)c1/C=C/[C@@H](O)C[C@@H](O)CC(=O)O
pIC50 [14]: 7.42

O=C1C[C@H](O)CC(COc2c(Cl)cc(Cl)cc2C(c2ccc(F)cc2)c2ccc(F)cc2)O1 (some centres not stated)
Cholesterol (Rattus norvegicus [2]): 65.6%
Relative potency (Rattus norvegicus [3]): 40

CC(C)(Sc1cc(C(C)(C)C)c(O)c(C(C)(C)C)c1)Sc1cc(C(C)(C)C)c(O)c(C(C)(C)C)c1 [PROBUCOL]
pIC50 (Sus scrofa [15]): 6.30
Relative potency (Sus scrofa [16]): 22
Change (Rattus norvegicus [17]): 5%
Change (Rattus norvegicus [18]): 5%
Change (Rattus norvegicus [19]): -11%
Change (Rattus norvegicus [20]): -24%
Change (Rattus norvegicus [21]): 4%

CC(=O)Oc1c(C(C)C)c(-c2ccc(F)cc2)c(O)c(C(C)C)c1C(C)C
pIC50 (Rattus norvegicus [22]): 5.32
inhibition (Rattus norvegicus [23]): 83%
Relative potency (Rattus norvegicus [24]): 2
